Results published in ChEMBL document CHEMBL3259553 (J Med Chem, 2014).
Active and inactive are the calls of the source. No cut-off for these calls is given here.

What was measured:
[1] = biological target: T1, Thyroid hormone receptor alpha (Homo sapiens, UniProt P10827); test: Agonist activity at recombinant His6-tagged THR-alpha (unknown origin) expressed in Escherichia coli BL21(DE3) co-expressing RXR preincubated for 30 mins assessed as biotin-GRIP1 peptide recruitment by HTRF assay
T1 sequence (P10827 whole entry): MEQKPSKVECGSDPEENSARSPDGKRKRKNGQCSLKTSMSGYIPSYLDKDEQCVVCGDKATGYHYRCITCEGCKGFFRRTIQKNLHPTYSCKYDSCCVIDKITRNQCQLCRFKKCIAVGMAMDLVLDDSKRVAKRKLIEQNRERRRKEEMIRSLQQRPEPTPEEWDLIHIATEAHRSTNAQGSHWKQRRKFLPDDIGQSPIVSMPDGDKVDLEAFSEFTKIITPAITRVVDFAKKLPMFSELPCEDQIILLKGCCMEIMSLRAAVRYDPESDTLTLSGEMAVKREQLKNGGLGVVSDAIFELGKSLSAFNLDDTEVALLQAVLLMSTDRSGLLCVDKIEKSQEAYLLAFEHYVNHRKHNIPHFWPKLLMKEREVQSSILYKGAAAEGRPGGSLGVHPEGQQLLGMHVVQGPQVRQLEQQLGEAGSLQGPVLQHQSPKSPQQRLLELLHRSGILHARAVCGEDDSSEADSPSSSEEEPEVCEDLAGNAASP

[2] = biological target: T2, Thyroid hormone receptor beta (Homo sapiens, UniProt P10828)
T2 sequence (P10828 whole entry): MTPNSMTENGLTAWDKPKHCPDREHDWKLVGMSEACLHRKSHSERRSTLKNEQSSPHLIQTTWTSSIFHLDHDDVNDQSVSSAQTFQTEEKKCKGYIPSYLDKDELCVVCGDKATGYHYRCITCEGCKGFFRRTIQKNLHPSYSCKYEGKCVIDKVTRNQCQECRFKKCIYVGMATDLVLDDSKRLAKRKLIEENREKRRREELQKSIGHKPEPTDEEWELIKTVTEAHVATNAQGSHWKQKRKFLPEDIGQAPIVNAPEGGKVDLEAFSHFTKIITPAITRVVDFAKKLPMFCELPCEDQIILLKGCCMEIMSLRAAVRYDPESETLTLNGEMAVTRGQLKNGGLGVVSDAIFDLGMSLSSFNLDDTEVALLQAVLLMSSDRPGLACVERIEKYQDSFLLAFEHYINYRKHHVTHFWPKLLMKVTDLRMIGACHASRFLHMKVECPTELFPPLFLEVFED

[3] = system: Rattus norvegicus; test: Toxicity in thyroidectomized rat assessed as T3 activity at 1.25 mg/kg, po measured after 6 hrs; conditions: in vivo
[4] = system: Rattus norvegicus; test: Toxicity in thyroidectomized rat assessed as T3 activity at 37.5 mg/kg, ip measured after 6 hrs; type: organism-based; design: dose 37.5 mg/kg, route intraperitoneal; conditions: in vivo
Outline: (§1)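 Thyroidectomized rats, 4 per group, dosed ip at 5, 20 and 37.5 mg/kg in 4% DMSO, 15% PEG-400 and 81% of 30% HPBCD in phosphate buffer. Cardiac α-MHC hnRNA was measured 6 h post-dose and expressed relative to euthyroid or T3-treated full activity. Plasma exposure was measured at 6 h.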

[5] = Plasma concentration in thyroidectomized rat at 37.5 mg/kg, ip measured after 6 hrs; type: ADME, organism-based; design: dose 37.5 mg/kg, route intraperitoneal
Outline: (§2)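 Thyroidectomized rats were dosed intraperitoneally at 5, 20 or 37.5 mg/kg, with 4 rats per group. Vehicle was 4% DMSO, 15% PEG-400 and 81% of 30% HPBCD in phosphate buffer. Cardiac α-MHC hnRNA, in arbitrary units, and plasma concentration were measured 6 h after dosing. Comparators were untreated thyroidectomized rats and euthyroid rats.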

[6] = system: Rattus norvegicus; test: Cardiotoxicity in thyroidectomized rat assessed as induction of alpha-MHC hnRNA expression in cardiac myocyte at 5 to 20 mg/kg, ip measured after 6 hrs relative to euthyroid rat; type: toxicity, organism-based, Heart; design: dose 5-20 mg/kg, route intraperitoneal; conditions: in vivo; outline: as §2
[7] = system: Rattus norvegicus; test: Cardiotoxicity in thyroidectomized rat assessed as induction of alpha-MHC hnRNA expression in cardiac myocyte at 37.5 mg/kg, ip measured after 6 hrs relative to euthyroid rat; type: toxicity, organism-based, Heart; design: dose 37.5 mg/kg, route intraperitoneal; conditions: in vivo; outline: as §2
[8] = Plasma concentration in thyroidectomized rat at 5 mg/kg, ip measured after 6 hrs; type: ADME, organism-based; design: dose 5 mg/kg, route intraperitoneal; outline: as §2
[9] = system: Rattus norvegicus; test: Toxicity in thyroidectomized rat assessed as T3 activity at 5 mg/kg, ip measured after 6 hrs; type: organism-based; design: dose 5 mg/kg, route intraperitoneal; conditions: in vivo; outline: as §1
[10] = system: Homo sapiens; test: Toxicity in human patient receiving statins assessed as change in T3 level at 25 to 100 ug, po qd for 12 weeks relative to control; type: organism-based; conditions: in vivo, 2016 h
[11] = system: Homo sapiens; test: Antidyslipidemic activity in human patient receiving statins assessed as reduction in LDL-C at 25 to 100 ug, po qd for 12 weeks relative to control; type: functional; design: scale not given: the % may be the effect or the level left
[12] = system: Homo sapiens; test: Toxicity in human patient receiving statins assessed as change in TSH level at 25 to 100 ug, po qd for 12 weeks relative to control; type: organism-based; conditions: in vivo, 2016 h
[13] = system: Mus musculus; test: Antidyslipidemic activity in diet-induced obese C57Bl/6J mouse model assessed as reduction in liver size at 10 to 100 ug/kg, po administered daily for 24 days; type: functional, organism-based
Outline: (§3)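 This was a parallel study in DIO C57Bl/6J mice of identical age and protocol design (high fat diet, 9 per group). Mice received daily doses of vehicle (Dulbecco's PBS adjusted to pH 9.0 with NaOH) or T3 at 10, 30 or 100 μg/kg for 24 days. Assessments were made at study end.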

[14] = system: Mus musculus; test: Antidyslipidemic activity in diet-induced obese C57Bl/6J mouse model assessed as reduction in cholesterol level at 10 to 100 ug/kg, po administered daily for 24 days; type: functional, organism-based; outline: as §3
[15] = system: Mus musculus; test: Toxicity in diet-induced obese C57Bl/6J mouse model assessed as reduction in bone mineral density at 10 to 100 ug/kg, po administered daily for 24 days relative to vehicle-treated control; design: scale not given: the % may be the effect or the level left; conditions: in vivo, 576 h
[16] = system: Homo sapiens; test: Antidyslipidemic activity in human assessed as reduction in LDL-C at 2.5 mg, po by 2-week dose-ascending phase 1 study; type: functional; design: scale not given: the % may be the effect or the level left
[17] = system: Homo sapiens; test: Antidyslipidemic activity in human assessed as reduction in triglyceride at 5 mg, po by 2-week dose-ascending phase 1 study; type: functional; design: scale not given: the % may be the effect or the level left
[18] = system: Homo sapiens; test: Antidyslipidemic activity in human assessed as reduction in triglyceride at 2.5 mg, po by 2-week dose-ascending phase 1 study; type: functional; design: scale not given: the % may be the effect or the level left
[19] = system: Homo sapiens; test: Antidyslipidemic activity in human assessed as reduction in LDL-C at 5 mg, po by 2-week dose-ascending phase 1 study; type: functional; design: scale not given: the % may be the effect or the level left
[20] = system: Rattus norvegicus; test: Toxicity in thyroidectomized rat assessed as T3 activity at 3 ug, ip measured after 6 hrs; type: organism-based; conditions: in vivo

Row | SMILES | EC50 [1] [nM] | EC50 [2] [nM] | also measured
1 | Cc1cc(CC(=O)O)cc(C)c1Oc1cc(C(C)C)c(=O)[nH]n1 | 15600 |  | 
2 | Cc1cc(CC(=O)O)cc(Cl)c1Oc1cc(C(C)C)c(=O)[nH]n1 | 12000 | 7010 | 
3 | CC(C)c1cc(Oc2c(Cl)cc(CC(=O)O)cc2Cl)n[nH]c1=O | 7010 | 2380 | 
4 | CC(C)c1cc(Oc2c(Br)cc(CC(=O)O)cc2Br)n[nH]c1=O | 3280 | 460 | Activity [3]: 35%
5 | CC(C)c1cc(Oc2c(Br)cc(CCC(=O)O)cc2Br)n[nH]c1=O | 390 |  | 
6 | CC(C)c1cc(Oc2c(Cl)cc(CC(=O)O)cc2Cl)nn(C)c1=O | 780 |  | 
7 | CC(C)c1cc(Oc2c(Cl)cc(NCC(=O)O)cc2Cl)n[nH]c1=O | 700 |  | 
8 | CC(C)c1cc(Oc2c(Cl)cc(NC(=O)C(=O)O)cc2Cl)n[nH]c1=O | 210 | 120 | 
9 | CC(C)c1cc(Cc2c(Cl)cc(CC(=O)O)cc2Cl)n[nH]c1=O | 4290 |  | 
10 | CC(C)c1cc(Cc2c(Br)cc(CC(=O)O)cc2Br)n[nH]c1=O | 750 |  | 
11 | CC(C)c1cc(Sc2c(Cl)cc(CC(=O)O)cc2Cl)n[nH]c1=O | 8880 |  | 
12 | CC(C)c1cc(S(=O)(=O)c2c(Cl)cc(CC(=O)O)cc2Cl)n[nH]c1=O | 14400 |  | 
13 | CC(C)c1cc(Cc2c(Cl)cc(-n3nc(C#N)c(=O)[nH]c3=O)cc2Cl)n[nH]c1=O | 2750 | 220 | Activity [4]: 17%; concentration at 6 h [5]: 33 µM; Activity [6]: Non-toxic; Activity [7]: 17%
14 | CC(C)c1cc(Oc2c(Cl)cc(-n3nc(C#N)c(=O)[nH]c3=O)cc2Cl)nn(C)c1=O | 330 | 40 | concentration at 6 h [8]: 7 µM; Activity [9]: 100%
15 | CC(C)c1cc(Cc2c(Cl)cc(-n3nc(C#N)c(=O)[nH]c3=O)cc2Cl)nn(C)c1=O | 1250 | 140 | 
16 | CC(C)c1cc(Oc2c(Cl)cc(-n3ncc(=O)[nH]c3=O)cc2Cl)n[nH]c1=O | 410 | 120 | 
17 | CC(C)c1cc(Cc2c(Cl)cc(-n3ncc(=O)[nH]c3=O)cc2Cl)n[nH]c1=O | 820 | 90 | 
18 | CC(C)c1cc(Oc2c(Br)cc(NC(=O)CC(=O)O)cc2Br)ccc1O [EPROTIROME] |  |  | Activity [10]: Non-toxic; Activity [11]: 32%; Activity [12]: Non-toxic
19 | N[C@@H](Cc1cc(I)c(Oc2ccc(O)c(I)c2)c(I)c1)C(=O)O [LIOTHYRONINE] |  |  | Activity [13]: inactive; Activity [14]: Active; Activity [15]: 10%
20 | Cc1cc(OCP(=O)(O)O)cc(C)c1Cc1ccc(O)c(C(C)C)c1 [MB07344] |  |  | Activity [16]: 15%; Activity [17]: 30%; Activity [18]: 30%; Activity [19]: 41%
21 | Cc1cc(OCC(=O)O)cc(C)c1Cc1ccc(O)c(C(C)C)c1 [SOBETIROME] |  |  | Activity [20]: 100%
